Results published in PubChem BioAssay.
A number with no mark means an inactive call. Calls of active or inactive are those of the source.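 The calls were made as follows: active = growth inhibition above a set limit, 3 SD over mean compound inhibition, in both replicates (cut at about 43% in these data); inconclusive = above the limit in only one replicate; inactive = at or below the limit in both replicates.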

Assay: S. cerevisiae growth inhibition in restrictive medium, OD615, pilot screen, restrictive growth control, yeast lifespan reduction project (AID 706);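 also: modified DeaD lifespan yeast strain shifted to restrictive glucose medium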
Conditions: OD615, 48 h, at 10 µM, hits give high values
Outline: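 Material: modified S. cerevisiae; Medium: glucose-based CSMM-D restrictive medium; Compound dosing: one concentration, 10 µM final, 0.25% DMSO; Incubation: 48 h compound exposure at 30 °C; Measured by: OD615.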

SMILES	growth inhibition
COc1ccc(-c2noc(-c3cc(C)cc(C)c3)n2)cc1OC	-30.9%
Cc1c(C(=O)O)nn(-c2ccccc2)c(=O)c1C#N	5.62%
N#CCCN1CCN(C(=S)c2ccc(-c3cccc(Cl)c3)o2)CC1	22.7%
CCCc1nnc(NC(=O)c2ccncc2)s1	-3.19%
Brc1ccccc1-c1nnc(CSc2nnc3sc4ccccc4n23)o1	64.8% (active)
C=CCNc1ncnc2c1cnn2-c1ccc(Cl)cc1	1.64%
C(#Cc1ccccc1)CN1CCN(c2ccccn2)CC1	-2.65%
CCOc1ccc(-c2nc(CSCC(=O)N3CCN(c4cccc(OC)c4)CC3)c(C)o2)cc1	19.7%
COc1cc(Cl)c(S(=O)(=O)N2CCN(Cc3ccc4c(c3)OCO4)CC2)cc1Cl	-4.02%
Brc1ccc(-c2nnc3ccc(N4CCN(c5ccccc5)CC4)nn23)cc1	-10.7%
CCCCOc1ccccc1C1NC(=O)NC(C)=C1C(=O)OCCOC (configuration not stated)	-16.6%
COc1ccc(OC)c(NC(=O)C2COc3ccccc3O2)c1 (configuration not stated)	-6.21%
Cc1c(S(=O)(=O)N2CCc3ccccc3C2)c(=O)n(C)c(=O)n1C	-10.4%
CCN1CCN(CC(=O)Nc2cccc(C)c2)C(=O)C1=O	-0.21%
CCOc1ccccc1C(=O)Nc1ccc2nc(N3CCN(c4ncccn4)CC3)cc(C)c2c1	-4.81%
CCOC(=O)c1ccccc1NC1c2ccccc2C(=O)N1c1ccc(C)cn1 (configuration not stated)	6.58%

SMILES	growth inhibition
COc1ccc(OC)c(-c2cc(C(=O)N3CCN(c4ccccc4)CC3)no2)c1	20.3%
CCC(Sc1nc2c(cnn2-c2ccccc2)c(=O)[nH]1)C(=O)OC (configuration not stated)	-17.4%
COCCNc1oc(-c2ccccc2Cl)nc1C#N	-2.94%
O=C(Cn1c(=O)sc2ccccc21)NCc1ccccn1	-6.78%
C=CCSc1nnc2c(n1)OC=Nc1ccccc1-2	29.7%
CCc1ccccc1S(=O)(=O)Cc1ccc(C(=O)N2CCN(c3ccccc3OC)CC2)o1	-21.1%
CCCCCCC1C(C#N)=C(N)OC2=C1C(=O)CC(C)(C)C2 (configuration not stated)	-40.1%
CCOC(=O)C1Cn2c(nc3c(c2=O)C2(CCCC2)Cc2ccccc2-3)S1 (configuration not stated)	-1.87%
O=C(c1cc(C2CC2)on1)N1CCN(c2ccc(F)cc2)CC1	-26.9%
COc1cccc(CSc2nc3sc(C)c(C)c3c(=O)n2Cc2ccco2)c1	2.66%
COc1ccc(-c2n[nH]c(C)c2-c2cnn(-c3ccccc3)c2)c(O)c1	0.745%
O=C1C2CCCN2C(c2ccc(F)cc2)N1c1ccc(Cl)cc1 (configuration not stated)	-0.82%
CCOc1ccccc1NC1c2ccccc2C(=O)N1c1ccc(C)cn1 (configuration not stated)	3.06%
COc1cc(/C=C/C2=NC(=O)C(C)(C)O2)ccc1O	6.79%
O=C(O)c1ccc(CSc2nnc(COc3ccc(Cl)cc3Cl)o2)cc1	20.2%
N#Cc1c(NC(=O)CCCN2C(=O)c3ccccc3C2=O)oc(-c2ccccc2)c1-c1ccccc1	1.75%
